Source: PubChem BioAssay (several laboratories)
The sample as a whole holds a higher share of hits than the screen did.
Myeloid diff 2 = myeloid differentiation induction. ER-HoxA9 myeloid progenitors, lysozyme-GFP differentiation, flow cytometry. calls only at 10 µM. 360,000 compounds, 1% hits. AID 624256;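 active = normalized GFP-positive differentiation at or above the plate's own cutoff, the solvent-only control mean plus 3 SD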;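 also: cells exposed to compound for four days before flow analysis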
ABCB6 inh 2 = blocks the human ABCB6 transporter. K562-ABCB6 porphyrin accumulation, flow cytometry, 1 h; hits give low values. fluorescence ratio to DMSO, % at 10 µM. 360,000 compounds, 0.19% hits. AID 602162. Q9NP58;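 active = fluorescence ratio to DMSO below 75%, the collection mean minus 3 SD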;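 also: signal is porphyrin accumulated inside mitochondria; 100% equals median channel fluorescence of DMSO control wells; lower ratio means ABCB6 inhibition with less porphyrin fluorescence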
Target sequence (Q9NP58 whole entry, looked up): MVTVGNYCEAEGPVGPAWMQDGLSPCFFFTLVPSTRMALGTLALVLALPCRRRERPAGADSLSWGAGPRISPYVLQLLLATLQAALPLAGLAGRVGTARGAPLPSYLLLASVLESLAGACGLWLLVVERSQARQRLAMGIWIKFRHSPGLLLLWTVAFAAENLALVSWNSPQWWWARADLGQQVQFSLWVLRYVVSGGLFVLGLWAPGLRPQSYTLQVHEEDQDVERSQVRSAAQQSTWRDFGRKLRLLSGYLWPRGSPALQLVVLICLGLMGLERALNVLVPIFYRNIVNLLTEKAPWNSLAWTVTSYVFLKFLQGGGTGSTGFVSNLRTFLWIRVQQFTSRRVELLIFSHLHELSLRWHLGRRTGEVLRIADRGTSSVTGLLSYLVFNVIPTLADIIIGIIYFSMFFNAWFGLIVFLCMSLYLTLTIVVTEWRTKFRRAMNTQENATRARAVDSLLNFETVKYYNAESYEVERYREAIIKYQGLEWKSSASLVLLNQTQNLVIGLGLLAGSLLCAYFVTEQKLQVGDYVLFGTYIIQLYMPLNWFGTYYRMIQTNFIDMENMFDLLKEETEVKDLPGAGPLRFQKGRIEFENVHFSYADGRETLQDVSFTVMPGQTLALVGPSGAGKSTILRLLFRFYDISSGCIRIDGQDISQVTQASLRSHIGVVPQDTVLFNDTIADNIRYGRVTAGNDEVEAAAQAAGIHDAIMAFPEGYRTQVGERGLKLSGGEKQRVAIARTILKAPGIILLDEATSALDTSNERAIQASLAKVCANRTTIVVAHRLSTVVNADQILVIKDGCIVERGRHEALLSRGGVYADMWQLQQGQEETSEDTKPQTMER
Xi reactivation = reactivates the inactive X chromosome in mouse fibroblasts. AID 743238. XiGFP mouse fibroblasts, % GFP-positive cells imaging, 3 d; cells co-treated with 5-aza-dC sensitizer; scaled so ellipticine positive control = 100%. 360,000 compounds, 0.055% hits. activation, % at 7.58 µM;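 active = mean normalized replicate activation at least 10% and every replicate at or above 10%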;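 also: 0% = median of on-plate neutral control wells and 100% = ellipticine 6 µM median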
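Assay system – SV40-immortalized XiGFP fibroblast cells, line 68-5-11 · Buffer or medium – DMEM supplemented with 5-aza-dC as sensitizing agent · Dosing – one concentration, pinned · Benchmarks – positive control ellipticine, 6 µM final · Times – 3 days compound exposure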
Myeloid diff CP1 = compounds promoting myeloid differentiation | ER-HoxA9 myeloid progenitors, GFP/Mac1 double-positive flow | calls only | 2,300 compounds, 2% hits | shares compounds with Myeloid diff 2 | AID 651706;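 active = share of green or green-and-red cells above 9 and 9% in run 1 or 4 and 3% in run 2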
GFP autofluor = counter-screen for myeloid differentiation promoters: compound fluorescence. shares compounds with Myeloid diff 2. AID 651707. fluorescence response, % (test concentration not listed). ER-HoxA9 myeloid progenitors, no estrogen, GFP autofluorescence flow cytometry; vehicle wells 0%, positive control 100%. 2,300 compounds, 7.4% hits;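 active = over 5% cells positive for green fluorescent reporter, or over 2% positive for both it and APC stain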;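 also: range taken on the double positive population between DMSO and positive control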
* hit, by the source's call; i = inactive; nt = not tested or not shown; + = active, no number.

SMILES	Myeloid diff 2	ABCB6 inh 2	Xi reactivation	Myeloid diff CP1	GFP autofluor
C[C@H](CO)N1C[C@H](C)[C@H](CN(C)Cc2ccc(Cl)c(Cl)c2)OCc2ccccc2-c2ccccc2C1=O	nt	nt	0	nt	nt
CCC(=O)N1[C@@H]2Cn3c(ccc(-c4ccccc4)c3=O)[C@H]1[C@@H](C(=O)N1CCN(C)CC1)[C@@H]2CO	nt	nt	0	nt	nt
COc1ccc(-c2ccc([C@H]3[C@@H](CO)N4C(=O)CN(C(=O)C5CCCC5)C[C@H]34)cc2)cc1	nt	nt	0	nt	nt
CNC[C@@H]1OCCCC[C@H](C)Oc2ccc(NC(=O)CCC(F)(F)F)cc2C(=O)N([C@@H](C)CO)C[C@H]1C	nt	nt	0	nt	nt
CN(C)CC(=O)N[C@H]1CC[C@@H](CCn2cc(C3CC3)nn2)O[C@@H]1CO	nt	nt	0	nt	nt
COc1cccc(S(=O)(=O)N[C@H]2C=C[C@H](CC(=O)NCc3ccccc3)O[C@H]2CO)c1	nt	nt	0	nt	nt
C=CCN(CC=C)Cc1c(C)[nH]c2c(C)c(C)ccc2c1=O	i	114	0	nt	nt
O=C(CCNC(=O)c1ccc(Br)cc1)NC1CCCc2ccccc21 (stereo not given)	+	89	1	+	0
CO[C@H]1CN(C)C(=O)c2cc(NS(C)(=O)=O)ccc2OC[C@H](C)N(S(C)(=O)=O)C[C@H]1C	nt	nt	1	nt	nt
CC/C(=N/NC(=O)c1ccc2c(c1)OCO2)c1ccccc1O	i	97	0	i	0
Cc1cc(Cl)ccc1NC(=S)N1CCN(Cc2ccc3c(c2)OCO3)CC1	+	95	nt	i	0
CCC(=O)N1C[C@@H]2[C@H](c3ccccc31)[C@H](CO)N2Cc1ccccc1F	nt	nt	0	nt	nt
CN1CCN(c2ccc(-c3cc(NC=O)c4ncc(-c5ccc(F)c(Cl)c5)n4c3)cc2)CC1	+	130	0	i	1
CC(=O)N1[C@H](CO)[C@@H](c2ccccc2)C12CN(C(=O)c1ccccc1)C2	nt	nt	0	nt	nt
C[C@@H](NC(=O)[C@@H]1[C@@H](CO)[C@@H]2Cn3c(ccc(-c4cccnc4)c3=O)[C@H]1N2C)c1ccccc1	nt	nt	0	nt	nt
COc1cccc(Nc2nc(-c3sc(NC(=O)CC(C)C)nc3C)cs2)c1	i	97	0	nt	nt
CCN(CC)CCN1C(=O)C(=O)/C(=C(/O)c2ccc(OC)cc2)C1c1ccco1 (stereo not given)	i	98	nt	nt	nt
COc1ccccc1NC(=O)N1C[C@H](O)COC[C@@H]2O[C@H](CC(=O)NCc3ccccc3)CC[C@H]21	nt	nt	0	nt	nt
O=c1/c(=C/c2ccc(O)c([N+](=O)[O-])c2)sc2nc3ccccc3n12	i	98	0	nt	nt
N#C/C(C(=O)NCCc1ccccc1)=C1/N=C(NC(=O)c2cccs2)c2ccccc21	i	121	0	nt	nt
CC(C)NC(=O)N(C)C[C@H]1Oc2ccc(NC(=O)Nc3ccc(F)cc3)cc2CC(=O)N([C@@H](C)CO)C[C@H]1C	nt	nt	-1	nt	nt
CCc1ccc2c(c1)cc(CN(C(=S)Nc1ccccc1C)C1CC1)c1nnnn12	i	91	nt	i	0
C[C@@H]1CN([C@@H](C)CO)C(=O)Cc2cc(NS(=O)(=O)c3ccccc3)ccc2O[C@@H]1CN(C)S(=O)(=O)c1cn(C)cn1	nt	nt	0	nt	nt
C[C@@H]1CCCCO[C@@H](CN(C)C(=O)Nc2ccc(F)cc2)[C@H](C)CN([C@H](C)CO)C(=O)c2cc(NC(=O)Cc3ccccc3)ccc2O1	nt	nt	-1	nt	nt
COc1ccc(S(=O)(=O)N(C)C[C@@H]2Oc3c(NC(=O)C4CC4)cccc3C(=O)N([C@H](C)CO)C[C@H]2C)cc1	nt	nt	0	nt	nt
SMILES	Myeloid diff 2	ABCB6 inh 2	Xi reactivation	Myeloid diff CP1	GFP autofluor
C=CCN1C(=O)c2cccc3c(N4CCCCC4)ccc(c23)C1=O	i	201	0	nt	nt
COc1ccc(/C=C2/SC(=S)N(CCC(=O)N3CCN(C)CC3)C2=O)cc1	i	92	0	nt	nt
Cc1cc(C)c(S(=O)(=O)NNC(=O)C2CCN(Cc3ccccc3)CC2)c(C)c1	i	101	nt	i	87*
O=C(O)[C@@H]1[C@@H](CO)[C@@H]2Cn3c(ccc(-c4ccccc4)c3=O)[C@@H]2N1Cc1ccccc1F	nt	nt	0	nt	nt
CCC(=O)N1CC2(C1)[C@H](c1ccc(-c3ccc(C)cc3)cc1)[C@@H](CO)N2S(=O)(=O)CC	nt	nt	0	nt	nt
Nn1cnnc1SC1CCCCC1NS(=O)(=O)c1ccccc1 (stereo not given)	+	101	nt	i	1
O=C(C[C@H]1CC[C@@H]2[C@H](COC[C@@H](O)CN2C(=O)c2cccnc2)O1)NC1Cc2ccccc2C1	nt	nt	0	nt	nt
Cc1ccc([C@@H]2C[C@H]3[C@@H](CN2S(=O)(=O)c2ccc(C)cc2)C(=O)C[C@@H](c2cccc(Cl)c2)N3S(=O)(=O)c2ccc(C)cc2)cc1	i	99	0	nt	nt
C[C@@H]1CN([C@@H](C)CO)C(=O)Cc2cc(NS(=O)(=O)c3cccs3)ccc2O[C@H]1CN(C)Cc1ccc(C(F)(F)F)cc1	nt	nt	0	nt	nt
CS(=O)(=O)N1CCC(C(=O)Nc2cc(Cl)ccc2Cl)CC1	i	101	0	nt	nt
CC(C)c1cn(CC[C@@H]2CC[C@@H](NC(=O)C3CCC3)[C@H](CO)O2)nn1	nt	nt	0	nt	nt
C[C@@H]1CN([C@H](C)CO)C(=O)c2cccc(NS(C)(=O)=O)c2O[C@@H]1CN(C)Cc1ccc(Oc2ccccc2)cc1	nt	nt	0	nt	nt
CCC(=O)NC(=S)Nc1ccc(NC(=O)c2cccc([N+](=O)[O-])c2C)cc1	i	98	0	nt	nt
Cc1ccc(OCCn2c(C)nc3ccccc32)cc1	i	99	0	i	0
O=C(NCC[C@H]1CC[C@H](NC(=O)C2CCCCC2)[C@@H](CO)O1)Nc1ccc(Cl)cc1	nt	nt	0	nt	nt
O=C1C(Cc2ccccc2)S/C(=N/N=C/c2ccco2)N1c1ccccc1 (stereo not given)	i	108	nt	nt	nt
CCC(=O)c1cn(CC(=O)Nc2cccc(C)c2C)c2ccccc12	i	95	0	nt	nt
C[C@@H]1CN([C@H](C)CO)C(=O)c2cc(NS(=O)(=O)c3ccccc3)ccc2O[C@@H]1CN(C)Cc1ccc2c(c1)OCO2	nt	nt	0	nt	nt
CO[C@@H]1CN(C)C(=O)c2ccc(NS(=O)(=O)c3cccc(F)c3)cc2OC[C@H](C)N(Cc2cc(F)ccc2F)C[C@H]1C	nt	nt	0	nt	nt
CN(C)CCN(C(=O)c1cccc(Cl)c1)c1nc2c(Cl)cccc2s1	i	98	0	nt	nt
COc1ccc(S(=O)(=O)N[C@@H](Cc2ccc(Cl)cc2)C(=O)N2CC[C@@]3(O)CCCC[C@H]3C2)cc1	i	96	nt	i	0
CCOC(=O)C1C(c2ccccc2O)NC(=O)NC1(O)C(F)(F)F (stereo not given)	i	97	0	nt	nt
O=S(=O)(c1cccs1)N1CCCCN2[C@H](CO)[C@H](c3ccc(/C=C/c4ccccc4)cc3)[C@H]2C1	nt	nt	0	nt	nt
CCOC(=O)c1cnn(-c2cc(C)c3ccccc3n2)c1N	+	81	nt	i	1
CC1(C)CC(NC(=O)c2sc3cc(Cl)ccc3c2Cl)CC(C)(C)N1	i	99	0	i	0
C[C@H](CO)N1C[C@H](C)[C@@H](CN(C)Cc2ccncc2)Oc2ncc(C#CCN(C)C)cc2C1=O	nt	nt	0	nt	nt
C[C@@H]1CN([C@H](C)CO)C(=O)c2cc(C#Cc3ccccc3F)cnc2O[C@@H]1CN(C)C(=O)Cc1ccccc1	nt	nt	0	nt	nt
Cc1ccc(-c2ccc3c(c2)O[C@@H](CN(C)C(=O)CC2CC2)[C@H](C)CN([C@@H](C)CO)S3(=O)=O)cc1	nt	nt	0	nt	nt
Cc1nc2ccc(NC(=O)c3cccs3)cc2c(=O)n1Cc1ccc(Cl)cc1	+	93	nt	i	0
